Published values from different studies.
Lines come from different studies, so protocols differ.
Effect on: cell growth or viability

CN1CCC(NC(=O)c2ccc(-c3cc(C4CC4)c4oc5c(c4c3)CCN(C(=O)/C=C/c3ccc(N)nc3)C5)nn2)C(F)(F)C1 (stereo not drawn) has an IC50 of 3.49 µM (U2OS; CCK-8; 72 h).
C=CC(=O)N1CCN(c2nc(=O)n(-c3c(C)ccnc3C(C)C)c3nc(-c4c(O)cccc4F)c(F)cc23)[C@@H](C)C1 gave an IC50 of > 1 µM (NCI-H1792; ATP luminescence).
With Cc1nc(Nc2ccc3c(c2)/C(=C/c2ccccc2)C(=O)N3Cc2ccccc2)c2ccccc2n1 the IC50 was 1.08 µM (H22; MTT).
Cc1noc2c1-c1ccccc1C(c1ccc(Cl)cc1)=N[C@H]2CC(N)=O has an IC50 of 0.76 µM (NB-4; ATP luminescence; 72 h).
With N[C@H]1CC[C@H](N[C@@H]2C[C@H]2c2ccccc2)CC1 the IC50 was 346 µM (U2OS; resazurin).
COc1cc2c3c(n(CCCN4CCOCC4)c(=O)c2cc1OC)-c1nc2c(cc1C3=O)OCO2 has an IC50 of 0.342 µM (L-363; MTS; 72 h).
COc1cc2ncnc(N(C)c3ccc4c(c3)/C(=C/c3ccccc3)C(=O)N4C)c2cc1OC (mixture of isomers) has an IC50 of 4.96 µM (H22; MTT).
With Nc1ccc(/C=C/C(=O)N2CCc3c(oc4c(-c5ccc(F)cc5)cc(-c5ccc(C(=O)N6CCC(F)(F)CC6)cc5F)cc34)C2)cn1 the IC50 was > 10 µM (U2OS; CCK-8; 72 h).
Cc1nc(NC(=O)N2CCC[C@H]2C(N)=O)sc1-c1ccnc(C(C)(C)C(F)(F)F)c1 has an IC50 of 25.4 µM (H22; MTT).
The IC50 of O=C(C=Cc1ccccc1)Nc1cc(-c2ccnc(N3CCOCC3)c2)ccn1 is reported as 0.402 µM (HeLa; MTT; 72 h).
CC1(C)CCC2(CC1)N[C@@H](C(=O)N[C@@H]1CC[C@@H](C(N)=O)OC1)[C@H](c1ccnc(Cl)c1F)[C@]21C(=O)Nc2cc(Cl)ccc21 has an IC50 of > 2 µM (U2OS; resazurin; 72 h).
The IC50 of Cc1nc(Nc2ccc3c(c2)/C(=C/c2ccccc2C)C(=O)N3C)c2ccccc2n1 is reported as 4.78 µM (H22; MTT).
For CCNCCCn1c2c(c3cc(OC)c(OC)cc3c1=O)C(=O)c1cc3c(nc1-2)OCO3, the IC50 was 0.096 µM (L-363; MTS; 72 h).
Cc1nc(Nc2ccc3c(c2)/C(=C/c2ccccc2C)C(=O)N3)c2ccccc2n1 gave an IC50 of 9.92 µM (H22; MTT).
Nc1ccc(/C=C/C(=O)N2CCc3c(oc4c(-c5ccc(F)cc5)cc(-c5ncc(C(=O)N6CCC(F)(F)CC6)cn5)cc34)C2)cn1 gave an IC50 of 5.74 µM (U2OS; CCK-8; 72 h).
